Data set [1] deals with T1, Heat shock protein HSP90 (Homo sapiens) (UniProt P07900+P08238). Description: Inhibition of C-terminal Hsp90 in human PC3MM2 cells assessed as decrease in Hsp90-dependent refolding of thermally denatured luciferase at 0.1 to 100 uM. Type of data set: cell-based. A digest of the protocol: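 Hsp90-dependent luciferase refolding measured in PC3-MM2 cells; compounds tested at 0.1−100 μM against DMSO vehicle, with a reference Hsp90 inhibitor as positive control.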

Data set [2] in a line: Anti-proliferative activity against ER positive human MCF7 cells measured after 72 hrs by MTS/PMS assay. The data set is classed as functional, cell-based. Conditions: MCF7, 72 h. Put shortly: (§1)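 Cells grown in 1:1 Advanced DMEM/F12 with non-essential amino acids, 2 mM L-glutamine, penicillin/streptomycin, 10% FBS, 37 °C, 5% CO2; seeded 2000/well, attached overnight. Compound added in DMSO (1% final), 72 h incubation; viable cells by MTS/PMS. 1% DMSO wells set as 100% proliferation; IC50 from separate experiments run in triplicate, mean ± SD of at least two experiments.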

A short description of data set [3]: Anti-proliferative activity against human SKBR3 cells over-expressing Her2 measured after 72 hrs by MTS/PMS assay. Type of data set: functional, cell-based. The note with it: SK-BR-3, 72 h. Put shortly: as §1
A short description of data set [4]: Effect on actin expression in human MCF7 cells at 0.2 to 10 uM measured after 24 hrs by Western blot method. Type of data set: ADME, cell-based. The note with it: mcf7, 24 h. Put shortly: (§2)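 MCF-7 cells cultured as for proliferation, exposed to compound in DMSO (1% final) for 24 h alongside geldanamycin 0.5 μM and DMSO controls. Harvested in cold PBS, lysed 1 h on ice in RIPA with 1 mM PMSF, 2 mM orthovanadate, protease inhibitors; cleared 14000g 10 min 4 °C. BCA-normalized 20 μg protein, reducing SDS-PAGE, nitrocellulose, specific antibodies, HRP secondary, chemiluminescence.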
(In general: A western blot detects proteins with antibodies after separation by electrophoresis.)

For data set [5], the target named is T1, Heat shock protein HSP90 (Homo sapiens). Description: Inhibition of C-terminal Hsp90 in human MCF7 cells assessed as degradation of Her2 measured after 24 hrs by Western blot method. Type of data set: cell-based. Put shortly: as §2
Data set [6] has the same target. Nature of the data set: Inhibition of C-terminal Hsp90 in human MCF7 cells assessed as degradation of Raf-1 measured after 24 hrs by Western blot method. The data set is classed as cell-based. A digest of the protocol: as §2
Data set [7] shares this target. Description: Inhibition of C-terminal Hsp90 in human MCF7 cells assessed as degradation of Akt measured after 24 hrs by Western blot method. Type of data set: cell-based. A digest of the protocol:
as §2

The source made the active and inactive calls. The rule behind the calls is not given here.

In general, IC50 refers to the concentration that inhibits the measured activity by half. Turning to `COc1cccc(-c2cc(C(=O)Nc3ccc(-c4ccc(OC5CCN(C)CC5)cc4OCCN(C)C)cc3)ccc2OC)c1`, the inhibition result in data set [1] is “Active”. Moreover, the results for the IC50 in data set [2] and in data set [3] were 1040 nM and 390 nM, respectively.
For the compound `COc1cccc(-c2cc(C(=O)Nc3ccc(-c4ccc(OC5CCN(C)CC5)cc4OC4CCN(C)CC4)cc3)ccc2OC)c1`, the 50% inhibitory concentration (IC50) was determined as 2540 nM in data set [2] and 1160 nM in data set [3].
Take `COc1cccc(-c2cc(C(=O)Nc3ccc(-c4ccc(OC5CCN(C)CC5)cc4)c(OCCCN(C)C)c3)ccc2OC)c1`: the IC50 in data set [2] amounted to 670 nM; in data set [3] it was 550 nM.
For `COc1cccc(-c2cc(C(=O)Nc3ccc(-c4ccc(OC5CCN(C)CC5)cc4)cc3OCCN(C)C)ccc2OC)c1` the same measures were 810 nM and 840 nM.
Consider `COc1cccc(-c2cc(C(=O)Nc3ccc(-c4ccc(OC5CCN(C)CC5)cc4)cc3OCCCN(C)C)ccc2OC)c1`, for which the IC50 in data set [2] was found to be 750 nM; in data set [3], 690 nM.
For the compound `COc1cccc(-c2cc(C(=O)Nc3ccc(-c4ccc(OC5CCN(C)CC5)cc4OCCCN(C)C)cc3)ccc2OC)c1`, the inhibition result in data set [1] was “Active”. The Activity entry in data set [4] is recorded as “Non-Toxic”. Besides, the figures for the IC50 in data set [2] and in data set [3] were 840 nM and 340 nM, respectively. Moreover, the inhibition entry in data set [5], in data set [6] and in data set [7] was “Dose-dependent effect” in each case.
On to `COc1cccc(-c2cc(C(=O)Nc3ccc(-c4ccc(OC5CCN(C)CC5)cc4OCCCCN(C)C)cc3)ccc2OC)c1`, for which the IC50 was determined as 1120 nM in data set [2] and 1270 nM in data set [3].
For the compound `COc1cccc(-c2cc(C(=O)Nc3ccc(-c4ccc(OC5CCN(C)CC5)cc4OCCCO)cc3)ccc2OC)c1`, the IC50 in data set [2] is 3110 nM; in data set [3] it was 3870 nM.
Regarding `COCOc1cc(OC2CCN(C)CC2)ccc1-c1ccc(NC(=O)c2ccc(OC)c(-c3cccc(OC)c3)c2)cc1`, the IC50 in data set [2] is 1380 nM; in data set [3], 1140 nM.
Regarding `COc1cccc(-c2cc(C(=O)Nc3ccc(-c4ccc(OC5CCN(C)CC5)c(OCCN(C)C)c4)cc3)ccc2OC)c1`, the IC50 in data set [2] worked out at 700 nM; in data set [3] it was 400 nM.
In the case of `COc1cccc(-c2cc(C(=O)Nc3ccc(-c4ccc(OC5CCN(C)CC5)cc4OCCCN4C(=O)c5ccccc5C4=O)cc3)ccc2OC)c1`, the IC50 in data set [2] was determined as 1430 nM; in data set [3], 3130 nM.
In the same order, the values of `COc1cccc(-c2cc(C(=O)Nc3ccc(-c4ccc(OC5CCN(C)CC5)cc4OC4CCCCC4)cc3)ccc2OC)c1` are 2360 nM and 3240 nM.
`COc1cccc(-c2cc(C(=O)Nc3ccc(-c4ccc(OC5CCN(C)CC5)cc4O)cc3)ccc2OC)c1`: the IC50 in data set [2] is 4070 nM; in data set [3], 3550 nM.
On to `COc1cccc(-c2cc(C(=O)Nc3ccc(-c4ccc(OC5CCN(C)CC5)cc4)cc3O)ccc2OC)c1`, for which the IC50 in data set [2] worked out at 710 nM; in data set [3], 910 nM.
`COc1cccc(-c2cc(C(=O)Nc3ccc(-c4ccc(OC5CCN(C)CC5)cc4)c(O)c3)ccc2OC)c1`: the IC50 turned out to be 1800 nM in data set [2] and 3430 nM in data set [3].
For `COc1cccc(-c2cc(C(=O)Nc3ccc(-c4ccc(OC5CCN(C)CC5)cc4)cc3)ccc2OC)c1`, the IC50 is 710 nM in data set [2] and 470 nM in data set [3].
For `COc1cccc(-c2cc(C(=O)Nc3ccc(-c4ccc(OC5CCN(C)CC5)c(OCCCN(C)C)c4)cc3)ccc2OC)c1` the same measures were 1050 nM and 750 nM.
In the case of `COc1cccc(-c2cc(C(=O)Nc3ccc(-c4ccc(OC5CCN(C)CC5)cc4OCCCOC(C)=O)cc3)ccc2OC)c1`, the values for the IC50 in data set [2] and in data set [3] were 2490 nM and 1960 nM, respectively.
Turning to `COc1cccc(-c2cc(C(=O)Nc3ccc(-c4ccc(OC5CCN(C)CC5)cc4)c(OCCN(C)C)c3)ccc2OC)c1`, the values for the IC50 in data set [2] and in data set [3] were 790 nM and 650 nM, respectively.
As to `COCOc1cc(-c2ccc(NC(=O)c3ccc(OC)c(-c4cccc(OC)c4)c3)cc2)ccc1OC1CCN(C)CC1`, the IC50 in data set [2] was found to be 990 nM; in data set [3] it was 820 nM.
Turning to `COc1cccc(-c2cc(C(=O)Nc3ccc(-c4ccc(OC5CCN(C)CC5)c(O)c4)cc3)ccc2OC)c1`, the IC50 in data set [2] was determined as 1220 nM; in data set [3], 1560 nM.

Source of the values: ChEMBL document CHEMBL3872254, “Design, synthesis and biological evaluation of alkylamino biphenylamides as Hsp90 C-terminal inhibitors” (Bioorg Med Chem, 2017).
